In ChEMBL document CHEMBL1157526, “Development of novel beta-amyloid probes based on 3,5-diphenyl-1,2,4-oxadiazole” (Bioorg Med Chem, 2008):

assay: Displacement of [125I]IMPY from amyloid beta (1-42) aggregates
Summary of the method: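 Synthetic Aβ(1–42) dissolved at 0.25 mg/mL in 10 mM sodium phosphate, 1 mM EDTA, pH 7.4, aggregated 42 h at 37 °C with gentle constant shaking. Competition against [125I]IMPY (2200 Ci/mmol, >95% radiochemical purity). Filter-bound radioactivity gamma-counted, specific binding under 15% of total. IC50 from displacement curves, Ki by Cheng-Prusoff. Mean ± SEM of 3–6 independent experiments.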

Point of comparison: `CN(C)c1ccc(-c2nc(-c3ccc(I)cc3)no2)cc1`, Ki 15.4 nM. Against it:
- CNc1ccc(-c2nc(-c3ccc(I)cc3)no2)cc1 — within 1.5-fold, 14.3 nM
- Oc1ccc(-c2nc(-c3ccc(I)cc3)no2)cc1 — 3.1-fold higher, 47.1 nM
- COc1ccc(-c2nc(-c3ccc(I)cc3)no2)cc1 — 3.6-fold lower, 4.3 nM
- Nc1ccc(-c2nc(-c3ccc(I)cc3)no2)cc1 — within 1.5-fold, 14.2 nM
